{"data": "Assay results collected from several papers", "CYP2C9": "Cytochrome P450 2C9 (CYP2C9, Homo sapiens, UniProt P11712)", "CYP2C8": "Cytochrome P450 2C8 (CYP2C8, Homo sapiens, UniProt P10632)", "note": "Lines come from different studies, so protocols differ."}
{"target or system": "CYP2C9", "test": "enzyme activity, inhibitor", "system": "human, liver microsomes", "endpoint": "IC50", "value": "> 200 µM", "SMILES": "CC(C)(O)[C@@H]1CC[C@](C)([C@H]2[C@@H](O)C[C@@]3(C)[C@@H]4C[C@H](O[C@@H]5O[C@H](CO)[C@@H](O)[C@H](O)[C@H]5O)[C@H]5C(C)(C)[C@@H](O[C@@H]6OC[C@@H](O)[C@H](O)[C@H]6O)CC[C@@]56C[C@@]46CC[C@]23C)O1"}
{"target or system": "CYP2C8", "test": "enzyme activity, inhibitor", "system": "human, liver microsomes", "conditions": "20 min, without NADPH, with preincubation", "endpoint": "IC50", "value": "> 100 µM", "SMILES": "CSc1ccccc1C(=O)NCCn1cc(C(=O)NCc2cccc(C)n2)c(=O)c2cc3c(cc21)OCO3"}
{"target or system": "CYP2C9", "test": "enzyme activity, inhibitor", "system": "human, liver microsomes", "endpoint": "IC50", "value": "116 µM", "SMILES": "CC(=O)O[C@H]1[C@H](O[C@H]2CC[C@]34C[C@]35CC[C@]3(C)[C@@H]([C@@]6(C)CC[C@@H](C(C)(C)O)O6)[C@@H](O)C[C@@]3(C)[C@@H]5C[C@H](O[C@@H]3O[C@H](CO)[C@@H](O)[C@H](O)[C@H]3O)[C@H]4C2(C)C)OC[C@@H](OC(C)=O)[C@@H]1O"}
{"test": "metabolic stability", "system": "rat, liver microsomes", "conditions": "10 µM, pH 7.4", "endpoint": "half-life", "value": "18 min", "SMILES": "Cc1cccc(-c2nnc(N[C@@H](Cc3ccc(C#N)cc3)C(=O)N3CCc4ccccc43)o2)c1"}
{"target or system": "CYP2C8", "test": "enzyme activity, inhibitor", "system": "human, liver microsomes", "conditions": "20 min, without NADPH, with preincubation", "endpoint": "IC50", "value": "> 100 µM", "SMILES": "CSc1ccccc1C(=O)NCCn1cc(C(=O)NCc2cccc(C)n2)c(=O)c2cc3c(cc21)OC(F)(F)O3"}
{"test": "chemical stability, HPLC", "system": "glutathione solution", "conditions": "5 µM, pH 7.4", "endpoint": "half-life", "value": "520 min", "SMILES": "C=C(F)C(=O)N1CCN(c2nc(OC[C@@H]3CCCN3C)nc3c2CCN(c2cccc4cccc(Cl)c24)C3)C[C@@H]1CC#N"}
{"system": "male CD-1 mouse, plasma", "conditions": "oral, 10 mg/kg", "endpoint": "bioavailability", "value": "15%", "SMILES": "NCc1ccc(-c2nn(Cc3ccncc3)c3ccccc23)o1"}
{"test": "chemical stability", "system": "simulated intestinal fluid", "endpoint": "half-life", "value": "> 300 min", "SMILES": "Cc1ccc(OCC(=O)N[C@@H](Cc2c[nH]c3ccccc23)C(=O)OC(C)C)cc1"}
{"test": "metabolic stability", "system": "rat, liver microsomes", "conditions": "1 µM, pH 7.4", "endpoint": "half-life", "value": "6 min", "SMILES": "OCc1ccc(-c2nn(Cc3ccccc3)c3ccccc23)o1"}
{"system": "BALB/c mouse, plasma", "conditions": "oral, 20 mg/kg", "endpoint": "AUC", "value": "7810 ng·h/mL", "SMILES": "CN(C)C(=O)c1cc2cnc(Nc3ccc(-c4ccc5c(=O)cc(N6CCOCC6)oc5c4)cc3)nc2n1C1CCCC1.Cl"}
{"test": "metabolic stability", "system": "rat, liver microsomes", "conditions": "10 µM, pH 7.4", "endpoint": "half-life", "value": "15 min", "SMILES": "N#Cc1ccc(C[C@@H](Nc2c(Nc3ccc(F)cc3)c(=O)c2=O)C(=O)N2CCc3ccccc32)cc1"}
{"test": "metabolic stability", "system": "rat, liver microsomes", "conditions": "1 µM, pH 7.4", "endpoint": "half-life", "value": "7 min", "SMILES": "COc1cc(Cn2nc(-c3ccc(CO)o3)c3ccccc32)ccn1"}
